The term CC50 denotes the concentration giving 50% cytotoxicity. Broadly, the MIC50 is the lowest concentration that inhibits either 50% of growth or 50% of the strains tested, depending on the study.

≈ marks a conversion by molar mass, not a printed value.

Data set [1] concerns Mycobacterium tuberculosis. In words: Antitubercular activity against Mycobacterium tuberculosis H37Ra assessed as bacterial growth inhibition at 1 to 5 ug/ml by MABA relative to control. In kind it is functional. On the technique in general: Resazurin is reduced to fluorescent resorufin, in cell work by metabolically active cells.
Data set [2] can be described thus: Cytotoxicity against African green monkey Vero cells assessed as reduction in cell viability by MTT assay. It counts as cell-based. Particulars: chlorocebus sabaeus. In a few lines:
(§1)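 Viability read by the standard formazan (MTT) method. CC50 is the concentration giving a 50% decrease in cell viability, reported in µM as CC50±SD.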
(In general: Formazan colour is commonly taken as a measure of viable cells.)

Data set [3] in a line: Cytotoxicity against human MRC5 cells assessed as reduction in cell viability by MTT assay. It counts as cell-based. A digest of the protocol: as §1
Data set [4] has as its system Mycobacterium tuberculosis. Description: Antitubercular activity against Mycobacterium tuberculosis H37Ra assessed as bacterial growth inhibition at 10 ug/ml by MABA relative to control. In kind it is functional. Particulars: read-out: GI.
For data set [5], the system named is Mycobacterium tuberculosis. Description: Antitubercular activity against Mycobacterium tuberculosis H37Ra assessed as bacterial growth inhibition at 50 to 100 ug/ml by MABA relative to control. In kind it is functional.
In data set [6] the test system is Mycobacterium tuberculosis. Description: Antitubercular activity against Mycobacterium tuberculosis H37Ra assessed as bacterial growth inhibition by MABA. In kind it is functional. A digest of the protocol:
(§2)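 Whole-cell growth inhibition of Mycobacterium bovis and M. tuberculosis H37Ra, read quantitatively by Microplate Alamar Blue Assay (alamar blue reagent). Compounds were tested across 1 to 100 µg/ml. Activity was expressed as MIC50 (µg/ml) from this concentration series.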

Data set [7] in a line: Cytotoxicity against human A549 cells assessed as reduction in cell viability by MTT assay. It counts as cell-based. A digest of the protocol: as §1
Data set [8] concerns Mycobacterium tuberculosis. In words: Antitubercular activity against Mycobacterium tuberculosis H37Ra assessed as bacterial growth inhibition by MABA relative to control. In kind it is functional. In a few lines: as §2
In data set [9] the test system is Mycobacterium tuberculosis. In words: Antitubercular activity against Mycobacterium tuberculosis H37Ra assessed as bacterial growth inhibition at 100 ug/ml by MABA relative to control. In kind it is functional. Particulars: read-out: GI.
For data set [10], the system named is Mycobacterium tuberculosis. Description: Antitubercular activity against Mycobacterium tuberculosis H37Ra assessed as bacterial growth inhibition at 50 ug/ml by MABA relative to control. In kind it is functional. Particulars: read-out: GI.
In data set [11] the test system is Mycobacterium tuberculosis. In words: Antitubercular activity against Mycobacterium tuberculosis H37Ra assessed as bacterial growth inhibition at 5 ug/ml by MABA relative to control. It counts as functional. Particulars: read-out: GI.
The test system of data set [12] is Mycobacterium tuberculosis. Description: Antitubercular activity against Mycobacterium tuberculosis H37Ra assessed as bacterial growth inhibition at 25 ug/ml by MABA relative to control. It counts as functional. Particulars: read-out: GI.
The test system of data set [13] is Mycobacterium tuberculosis. In words: Antitubercular activity against Mycobacterium tuberculosis H37Ra assessed as bacterial growth inhibition at 1 ug/ml by MABA relative to control. In kind it is functional. Particulars: read-out: GI.

In the case of `O=c1[nH]c(=O)n([C@@H]2O[C@H](CO)[C@@H](O)[C@H]2O)cc1C#Cc1ccccc1`, the “growth inhibition (GI)” value turned out to be 50% in data set [1] and 90% in [5]. Also, the CC50 came out at 78.4 µM in data set [2], 1.2 µM in [3] and 42.5 µM in data set [7]. Further, the inhibition of growth at 10 µg/mL in data set [4] stood at 70%. In addition, the MIC50 in data set [6] turned out to be 3.2 µg/mL (≈ 9.29 µM).
For `CCCCCCC#Cc1c[nH]c(=O)[nH]c1=O`, the results for the CC50 in data set [2], in data set [3] and in [7] were 250 µM, 94.9 µM and 249 µM, respectively. The “growth inhibition (GI)” value in [8] worked out at 0%.
`C[Si](C)(C)C#Cc1c[nH]c(=O)[nH]c1=O`: the figures for the CC50 in [2], in data set [3] and in data set [7] were 270 µM, 124 µM and 268 µM, respectively. Further, the inhibition of growth at 100 µg/mL in data set [9] came to 50%. The MIC50 in [6] stood at 100 µg/mL (≈ 480 µM).
For `O=c1[nH]cc(C#CC2CCCCC2)c(=O)[nH]1`, the “growth inhibition (GI)” value in data set [1] was determined as 50%. The CC50 in [2] is 247 µM; in data set [3], 62.8 µM; in data set [7] it was 245 µM. Also, the inhibition of growth at 100 µg/mL in data set [9] came to 90%. Moreover, in [6], the MIC50 is 2.8 µg/mL (≈ 12.8 µM).
As for `O=c1[nH]cc(C#CC2CC2)c(=O)[nH]1`, the CC50 in [2] came to 252 µM; in data set [3], 101 µM; in [7], 251 µM. The inhibition of growth at 100 µg/mL in data set [9] was found to be 90%. Further, the MIC50 in data set [6] came out at 5.2 µg/mL (≈ 29.5 µM). The inhibition of growth at 50 µg/mL in data set [10] amounted to 70%.
For the compound `CCCCC#Cc1cn([C@@H]2O[C@H](CO)[C@@H](O)[C@H]2O)c(=O)[nH]c1=O`, the CC50 is 103 µM in data set [2], 11.6 µM in data set [3] and 83.2 µM in [7]. Besides, the inhibition of growth at 100 µg/mL in [9] came to 90%. Also, in [4], the inhibition of growth at 10 µg/mL came out at 10%. Besides, the MIC50 in [6] turned out to be 50 µg/mL (≈ 154 µM). The inhibition of growth at 50 µg/mL in data set [10] amounted to 50%.
`CCCCC#Cc1c[nH]c(=O)[nH]c1=O`: the CC50 in data set [2] was 253 µM; in data set [3] it was 113 µM; in data set [7], 250 µM. The “growth inhibition (GI)” value in data set [8] came out at 0%.
`O=c1[nH]c(=O)n([C@@H]2O[C@H](CO)[C@@H](O)[C@H]2O)cc1C#CC1CC1`: the “growth inhibition (GI)” value in data set [1] was found to be 50%. The CC50 in data set [2] came out at 133 µM; in data set [3], 24.2 µM; in data set [7], 115 µM. In data set [9], the inhibition of growth at 100 µg/mL came out at 90%. Moreover, the inhibition of growth at 10 µg/mL in [4] amounted to 70%.
Regarding `CCC#Cc1c[nH]c(=O)[nH]c1=O`, the CC50 turned out to be 263 µM in [2], 120 µM in data set [3] and 253 µM in [7]. The “growth inhibition (GI)” value in data set [8] stood at 0%.
As to `N[C@@H]1CONC1=O` [CYCLOSERINE], in [11], the inhibition of growth at 5 µg/mL is 50%. Also, the inhibition of growth at 10 µg/mL in data set [4] amounted to 67%. For the same compound, the MIC50 in [6] amounted to 5.2 µg/mL (≈ 50.9 µM).
For `O=c1[nH]c(=O)n([C@@H]2O[C@H](CO)[C@@H](O)[C@H]2O)cc1C#CC1CCCCC1`, the “growth inhibition (GI)” value in [1] worked out at 10%. The values for the CC50 in [2], in data set [3] and in data set [7] were 148 µM, 36.8 µM and 127 µM, respectively. Besides, the inhibition of growth at 25 µg/mL in data set [12] turned out to be 55%. Moreover, the MIC50 in data set [6] was 18.9 µg/mL (≈ 53.9 µM). In addition, the inhibition of growth at 50 µg/mL in [10] worked out at 70%.
Turning to `CO[C@H]1/C=C/O[C@@]2(C)Oc3c(C)c(O)c4c(O)c(c(/C=N/N5CCN(C)CC5)c(O)c4c3C2=O)NC(=O)/C(C)=C\C=C\[C@H](C)[C@H](O)[C@@H](C)[C@@H](O)[C@@H](C)[C@H](OC(C)=O)[C@@H]1C` [RIFAMPIN], the inhibition of growth at 1 µg/mL in data set [13] stood at 100%. Moreover, the MIC50 in data set [6] worked out at 0.7 µg/mL (≈ 0.851 µM).
`CCCCCCC#Cc1cn([C@@H]2O[C@H](CO)[C@@H](O)[C@H]2O)c(=O)[nH]c1=O`: the CC50 in data set [2] was found to be 111 µM; in [3], 15.7 µM; in [7] it was 87.2 µM. Besides, the inhibition of growth at 100 µg/mL in [9] was 90%. Further, in data set [4], the inhibition of growth at 10 µg/mL amounted to 0%. Also, in data set [6], the MIC50 was below 50 µg/mL.
In the case of `O=c1[nH]cc(C#CC(O)c2ccccc2)c(=O)[nH]1` (stereo not given), the “growth inhibition (GI)” value in data set [1] was determined as 50%; in data set [5], 90%. Moreover, the figures for the CC50 in data set [2], in data set [3] and in data set [7] were 242 µM, 38.4 µM and 237 µM, respectively. The inhibition of growth at 10 µg/mL in data set [4] was 75%. Further, the MIC50 in [6] was 2.9 µg/mL (≈ 12 µM).
For `NNC(=O)c1ccncc1` [ISONIAZID], the inhibition of growth at 1 µg/mL in data set [13] turned out to be 100%. The MIC50 in data set [6] is 0.8 µg/mL (≈ 5.83 µM).
As for `O=c1[nH]cc(C#Cc2ccccc2)c(=O)[nH]1`, the CC50 in data set [2] came out at 254 µM; in data set [3], 75.1 µM; in data set [7] it was 248 µM. Also, in [5], the “growth inhibition (GI)” value amounted to 90%. Further, the MIC50 in data set [6] amounted to 18.2 µg/mL (≈ 85.8 µM).
Consider `CC#Cc1c[nH]c(=O)[nH]c1=O`, for which the CC50 in data set [2] turned out to be 262 µM; in data set [3], 117 µM; in data set [7], 256 µM. Besides, the “growth inhibition (GI)” value in [8] came to 0%.
In the case of `O=c1[nH]c(=O)n([C@@H]2O[C@H](CO)[C@@H](O)[C@H]2O)cc1C#CC(O)c1ccccc1` (stereo not given in full), the “growth inhibition (GI)” value in data set [1] amounted to 100%. Also, the CC50 in data set [2] was determined as 65.4 µM; in [3] it was 0.9 µM; in [7], 34.2 µM. Moreover, the MIC50 in data set [6] was 1.1 µg/mL (≈ 2.94 µM).

The record behind these values is ChEMBL document CHEMBL4622950, “The synthesis and antituberculosis activity of 5-alkynyl uracil derivatives” (Bioorg Med Chem Lett, 2020).
